Key:
[1] = molecular target: Serine/threonine-protein kinase MARK2 (Homo sapiens) (UniProt Q7KZI7); test: Inhibition of human recombinant MARK2 at 40 nM related to control ULK1
[2] = molecular target: T1, Ephrin type-B receptor 1 (Homo sapiens) (UniProt P54762); test: Inhibition of human recombinant EphB1 at 40 nM related to control ULK1
T1 sequence (whole entry): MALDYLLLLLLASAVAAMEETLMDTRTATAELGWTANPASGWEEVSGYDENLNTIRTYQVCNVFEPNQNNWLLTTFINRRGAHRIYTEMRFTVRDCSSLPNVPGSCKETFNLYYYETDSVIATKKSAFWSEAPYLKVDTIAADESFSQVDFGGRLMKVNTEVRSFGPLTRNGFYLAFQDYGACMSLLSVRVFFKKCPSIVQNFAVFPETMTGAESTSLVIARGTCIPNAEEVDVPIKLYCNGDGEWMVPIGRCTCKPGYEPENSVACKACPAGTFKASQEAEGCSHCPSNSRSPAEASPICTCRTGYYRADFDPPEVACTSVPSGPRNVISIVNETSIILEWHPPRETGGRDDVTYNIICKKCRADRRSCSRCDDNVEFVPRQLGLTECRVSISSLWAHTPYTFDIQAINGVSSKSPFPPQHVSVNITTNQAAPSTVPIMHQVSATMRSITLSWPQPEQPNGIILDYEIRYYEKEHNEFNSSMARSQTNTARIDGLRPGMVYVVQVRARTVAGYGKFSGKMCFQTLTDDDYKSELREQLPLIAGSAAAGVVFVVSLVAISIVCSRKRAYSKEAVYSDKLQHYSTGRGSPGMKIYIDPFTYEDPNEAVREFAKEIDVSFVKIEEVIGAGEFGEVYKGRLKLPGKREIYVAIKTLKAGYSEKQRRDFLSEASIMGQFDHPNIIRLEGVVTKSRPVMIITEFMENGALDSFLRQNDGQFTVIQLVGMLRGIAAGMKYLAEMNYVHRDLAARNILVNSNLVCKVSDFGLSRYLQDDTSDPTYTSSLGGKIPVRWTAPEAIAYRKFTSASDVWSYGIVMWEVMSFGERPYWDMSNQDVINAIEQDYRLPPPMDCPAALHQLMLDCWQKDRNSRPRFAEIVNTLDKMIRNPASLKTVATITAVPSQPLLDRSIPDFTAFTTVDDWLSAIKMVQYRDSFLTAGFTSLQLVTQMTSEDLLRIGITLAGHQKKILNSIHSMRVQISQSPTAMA

[3] = molecular target: T2, G protein-coupled receptor kinase 3 (Homo sapiens) (UniProt P35626); test: Inhibition of human recombinant BARK2 at 15 nM related to control ULK1
T2 sequence (whole entry): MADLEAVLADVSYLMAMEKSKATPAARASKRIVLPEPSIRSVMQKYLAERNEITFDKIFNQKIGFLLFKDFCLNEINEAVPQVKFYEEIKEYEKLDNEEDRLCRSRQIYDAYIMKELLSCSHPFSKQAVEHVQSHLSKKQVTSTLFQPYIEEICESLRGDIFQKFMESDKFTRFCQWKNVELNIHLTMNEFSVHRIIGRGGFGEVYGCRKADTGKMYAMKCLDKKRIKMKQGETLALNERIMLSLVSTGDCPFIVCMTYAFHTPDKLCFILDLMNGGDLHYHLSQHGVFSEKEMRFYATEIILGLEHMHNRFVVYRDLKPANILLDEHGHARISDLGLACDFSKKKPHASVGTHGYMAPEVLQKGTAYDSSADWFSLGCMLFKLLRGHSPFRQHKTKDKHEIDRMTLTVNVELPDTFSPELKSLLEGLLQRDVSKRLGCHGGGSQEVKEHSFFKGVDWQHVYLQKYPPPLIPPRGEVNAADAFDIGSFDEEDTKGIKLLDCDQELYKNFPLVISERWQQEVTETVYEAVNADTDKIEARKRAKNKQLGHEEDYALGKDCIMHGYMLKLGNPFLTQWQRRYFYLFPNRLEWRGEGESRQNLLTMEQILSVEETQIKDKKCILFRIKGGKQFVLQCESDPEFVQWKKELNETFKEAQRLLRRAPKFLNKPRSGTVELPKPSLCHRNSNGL

[4] = molecular target: T3, Serine/threonine-protein kinase A-Raf (Homo sapiens) (UniProt P10398); test: Inhibition of human recombinant ARAF at 500 nM in presence of ATP by radiometric assay relative to control
T3 sequence (whole entry): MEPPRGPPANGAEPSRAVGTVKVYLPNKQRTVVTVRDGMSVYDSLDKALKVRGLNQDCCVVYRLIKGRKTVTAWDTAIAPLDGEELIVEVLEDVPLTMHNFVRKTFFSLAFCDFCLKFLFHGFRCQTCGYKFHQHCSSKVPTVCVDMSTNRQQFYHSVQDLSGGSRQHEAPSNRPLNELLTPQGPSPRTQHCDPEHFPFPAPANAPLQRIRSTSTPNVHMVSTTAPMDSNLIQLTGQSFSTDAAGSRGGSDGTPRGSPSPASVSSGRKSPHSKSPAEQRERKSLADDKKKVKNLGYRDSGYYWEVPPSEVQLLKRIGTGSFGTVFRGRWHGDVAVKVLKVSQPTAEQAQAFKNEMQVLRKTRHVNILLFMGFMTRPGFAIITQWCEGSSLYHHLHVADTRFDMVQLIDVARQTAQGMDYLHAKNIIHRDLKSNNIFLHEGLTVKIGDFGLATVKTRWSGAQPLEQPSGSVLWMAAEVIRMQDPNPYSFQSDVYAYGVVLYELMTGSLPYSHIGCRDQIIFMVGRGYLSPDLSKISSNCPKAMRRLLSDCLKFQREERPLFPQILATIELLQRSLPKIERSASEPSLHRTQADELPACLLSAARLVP
Procedure, shortened: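 Panel of 327 recombinant human kinases, each assayed in vitro by radiometric activity assay in duplicate at a single inhibitor concentration per compound, chosen with reference to its ULK1 inhibition. Activity remaining was expressed as percent of vehicle control, and percent inhibition was calculated as 100 minus percent activity remaining.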

[5] = molecular target: Serine/threonine-protein kinase 35 (Homo sapiens) (UniProt Q8TDR2); test: Inhibition of human recombinant CLIK1 at 500 nM related to control ULK1
[6] = molecular target: Serine/threonine-protein kinase 10 (Homo sapiens) (UniProt O94804); test: Inhibition of human recombinant LOK at 500 nM in presence of ATP by radiometric assay relative to control
[7] = molecular target: Serine/threonine-protein kinase NIM1 (Homo sapiens) (UniProt Q8IY84); test: Inhibition of human recombinant NIM1 at 500 nM in presence of ATP by radiometric assay relative to control
[8] = molecular target: Activin receptor type-2A (Homo sapiens) (UniProt P27037); test: Inhibition of human recombinant ACTR2 at 500 nM related to control ULK1
[9] = molecular target: cAMP-dependent protein kinase catalytic subunit alpha (Homo sapiens) (UniProt P17612); test: Inhibition of human recombinant PKACalpha at 500 nM in presence of ATP by radiometric assay relative to control

In the case of `O=C(N[C@@H](C1CC1)C(F)(F)F)c1cc(-c2cnn3cc(-c4ccc(F)cc4)cnc23)cs1`, the fold change (FC) [1] is reported as 0.16 and the fold change (FC) [2] is reported as 0.01.
With `CC(C)[C@H](NC(=O)c1cc(-c2cnn3cc(-c4ccc(OCCN5CCCCC5)cc4)cnc23)cs1)C(F)(F)F` the fold change (FC) [3] was 0.
Compound `CNC(=O)c1ccccc1Oc1nc(Nc2cc(OC)c(OC)c(OC)c2)ncc1Br` has an inhibition [4] of 0%, a fold change (FC) [5] of 0.04 and an inhibition [6] of 0%. It also gave an inhibition [7] of 0%, a fold change (FC) [8] of 0.04 and an inhibition [9] of 0%.
